A short description of series [1]: Cytotoxicity against HEK293 cells assessed as growth inhibition. It counts as cell-based. To be noted: human. The procedure, abridged: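 Cytotoxicity was tested in proliferating HEK293 cells with GI50 as the read-out. Data are the mean of at least two independent experiments.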
The subject of series [2] is THP-1. Description: Cytotoxicity against human THP1 cells assessed as growth inhibition after 5 days by MTT assay. It counts as functional. To be noted: THP-1, 120 h. The procedure, abridged: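 They were seeded at 5000 cells per well onto compound or DMSO (0.2% final). Plates were kept 5 days at 37 °C in 5% CO2 with no medium change, then read by MTT.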
(Tetrazolium dyes change colour on reduction, which living cells bring about.)

The target in series [3] is T1, Dual specificity protein kinase CLK1/CLK4 (Homo sapiens, UniProt Q9HAZ1+P49759). Description: Inhibition of CLK1/4 in human MDA-MB-231 cells assessed as down regulation of EGFR expression after 3 days by Western blot analysis. It counts as cell-based. The procedure, abridged: (§1)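 T24 or MDA-MB-231 cells were grown in DMEM to 70% confluency. The medium was replaced with compound diluted in DMEM, and cells were kept 3 days. Total protein was immunoblotted with monoclonal antibodies in 3% BSA/PBS against EGFR, p70S6K α, PARP-1, ERK2, HDAC1, CD44, PCNA and GRP94.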
(A western blot detects proteins with antibodies after separation by electrophoresis.)

Series [4] has as its target Dual specificity protein kinase CLK2 (Mus musculus) (UniProt O35491). Description: Inhibition of recombinant GST-tagged mouse CLK2 using GRSRSRSRSRSR as substrate at 1 uM after 30 mins in presence of [gamma-32P]-ATP by scintillation counting method.
The target of series [5] is T1, Dual specificity protein kinase CLK1/CLK4. Description: Inhibition of CLK1/4 in human MDA-MB-231 cells assessed as down regulation of S6 kinase expression at 2.5 uM after 3 days by Western blot analysis relative to control. It counts as cell-based. In a few lines:
as §1

The subject of series [6] is MDA-MB-231. Description: Down regulation of GRP94 expression in human MDA-MB-231 cells at 2.5 to 20 uM after 3 days by Western blot analysis. It counts as functional, cell-based. The procedure, abridged: as §1
The target of series [7] is Dual specificity protein kinase CLK4 (Mus musculus) (UniProt O35493). Description: Inhibition of recombinant GST-tagged mouse CLK4 using GRSRSRSRSRSR as substrate at 1 uM after 30 mins in presence of [gamma-32P]-ATP by scintillation counting method.
Series [8] addresses Serine/threonine-protein kinase haspin (Homo sapiens) (UniProt Q8TF76). Description: Inhibition of MBP-Haspin (unknown origin) at 1 uM after 10 mins by TR-FRET assay. The procedure, abridged:
(§2)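 Tested in a commercial kinase profiling panel at an ATP concentration of 100 μM. Data are the mean of duplicates that differed by less than 7%.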

For series [9], the target named is T1, Dual specificity protein kinase CLK1/CLK4. Description: Inhibition of CLK1/4 in human T24 cells assessed as down regulation of HDAC1 expression at 1.25 uM after 3 days by Western blot analysis relative to control. It is filed as cell-based. In a few lines:
as §1

Series [10] concerns the target Dual specificity tyrosine-phosphorylation-regulated kinase 3 (Homo sapiens) (UniProt O43781). Description: Inhibition of DYRK3 (unknown origin) using KKISGRLSPIMTEQ-NH2 as substrate at 1 uM after 15 mins in presence of [gamma-32P]-ATP.
For series [11], the species on record is Homo sapiens. Description: Inhibition of recombinant human casein kinase 2 using RRREDEESDDEE as substrate at 1 uM after 30 mins in presence of [gamma-32P]-ATP by scintillation counting method.
In series [12] the target is T1, Dual specificity protein kinase CLK1/CLK4. Description: Inhibition of CLK1/4 in human T24 cells assessed as down regulation of EGFR expression at 5 uM after 3 days by Western blot analysis relative to control. It counts as cell-based. The procedure, abridged:
as §1

Series [13] concerns the target Dual specificity protein kinase CLK1 (Homo sapiens, UniProt P49759). Description: Inhibition of recombinant human GST-tagged Clk1 expressed in Escherichia coli at 1 uM using RS repeat substrate peptide after 15 mins in presence of [gamma-32]-ATP.
Series [14] concerns the target T1, Dual specificity protein kinase CLK1/CLK4. Description: Inhibition of CLK1/4 in human T24 cells assessed as down regulation of HDAC1 expression at 10 uM after 3 days by Western blot analysis relative to control. It is filed as cell-based. In a few lines:
as §1

Series [15] deals with Dual specificity protein kinase CLK3 (Mus musculus) (UniProt O35492). Description: Inhibition of recombinant GST-tagged mouse CLK3 using GRSRSRSRSRSR as substrate at 1 uM after 30 mins in presence of [gamma-32P]-ATP by scintillation counting method.
Series [16] concerns the target Serine/threonine-protein kinase 17A (Homo sapiens) (UniProt Q9UEE5). Description: Inhibition of STK17A (unknown origin) at 1 uM after 15 mins. The procedure, abridged: as §2
For series [17], the target named is Dual specificity protein kinase CLK2 (Mus musculus, UniProt O35491). Description: Inhibition of recombinant GST-tagged mouse CLK2 using GRSRSRSRSRSR as substrate after 30 mins in presence of [gamma-32P]-ATP by scintillation counting method.
In series [18] the target is T1, Dual specificity protein kinase CLK1/CLK4. Description: Inhibition of CLK1/4 in human MDA-MB-231 cells assessed as down regulation of S6 kinase expression at 10 uM after 3 days by Western blot analysis relative to control. It is filed as cell-based. In a few lines:
as §1

Series [19] relates to T-24. Description: Down regulation of CD44 expression in human T24 cells at 1.25 to 10 uM after 3 days by Western blot analysis. It is filed as functional, cell-based. The procedure, abridged:
as §1

Series [20] deals with SRSF protein kinase 2 (Homo sapiens) (UniProt P78362). Description: Inhibition of SRPK2 (unknown origin) at 1 uM. In a few lines:
as §2

The subject of series [21] is PBL. Description: Cytotoxicity against human PBL after 2 days by MTT assay. It counts as cell-based. The settings on record: 48 h. In a few lines: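 Cells plated at 30 000 per well with test compounds or DMSO control for 2 days, then MTT read-out. LC50 reported as the mean of at least two independent experiments.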
Series [22] concerns the target T1, Dual specificity protein kinase CLK1/CLK4. Description: Inhibition of CLK1/4 in human HepG2 cells assessed as down regulation of S6 kinase expression at 20 uM after 3 days by Western blot analysis relative to control. It counts as cell-based. In a few lines:
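HepG2 cells were grown in DMEM to 70% confluency, then the medium was replaced with compound diluted in DMEM. After 3 days, total protein was immunoblotted with monoclonal antibodies including HDAC1 and p70S6K.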

For series [23] the target is unchanged. Description: Inhibition of CLK1/4 in human MDA-MB-231 cells assessed as down regulation of EGFR expression at 20 uM after 3 days by Western blot analysis relative to control. It is filed as cell-based. In a few lines:
as §1

pIC50: −log10 of the molar value. The source made the active and inactive calls. No cut-off for these calls is given here.

Chain of Dual specificity protein kinase CLK1 (P49759 whole entry, looked up): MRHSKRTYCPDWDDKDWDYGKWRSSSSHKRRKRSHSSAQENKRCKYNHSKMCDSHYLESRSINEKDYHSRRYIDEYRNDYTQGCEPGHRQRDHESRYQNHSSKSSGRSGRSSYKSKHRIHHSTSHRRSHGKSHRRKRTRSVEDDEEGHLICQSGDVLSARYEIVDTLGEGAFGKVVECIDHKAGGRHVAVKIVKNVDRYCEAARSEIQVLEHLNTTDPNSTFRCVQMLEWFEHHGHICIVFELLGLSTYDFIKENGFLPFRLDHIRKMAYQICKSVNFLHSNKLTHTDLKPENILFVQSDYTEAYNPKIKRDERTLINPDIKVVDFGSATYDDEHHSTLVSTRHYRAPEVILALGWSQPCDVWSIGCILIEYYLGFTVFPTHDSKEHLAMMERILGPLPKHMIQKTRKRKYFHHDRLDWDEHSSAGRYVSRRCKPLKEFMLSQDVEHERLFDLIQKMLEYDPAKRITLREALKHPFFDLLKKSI
Chain of Dual specificity tyrosine-phosphorylation-regulated kinase 3 (Homo sapiens) (O43781 whole entry): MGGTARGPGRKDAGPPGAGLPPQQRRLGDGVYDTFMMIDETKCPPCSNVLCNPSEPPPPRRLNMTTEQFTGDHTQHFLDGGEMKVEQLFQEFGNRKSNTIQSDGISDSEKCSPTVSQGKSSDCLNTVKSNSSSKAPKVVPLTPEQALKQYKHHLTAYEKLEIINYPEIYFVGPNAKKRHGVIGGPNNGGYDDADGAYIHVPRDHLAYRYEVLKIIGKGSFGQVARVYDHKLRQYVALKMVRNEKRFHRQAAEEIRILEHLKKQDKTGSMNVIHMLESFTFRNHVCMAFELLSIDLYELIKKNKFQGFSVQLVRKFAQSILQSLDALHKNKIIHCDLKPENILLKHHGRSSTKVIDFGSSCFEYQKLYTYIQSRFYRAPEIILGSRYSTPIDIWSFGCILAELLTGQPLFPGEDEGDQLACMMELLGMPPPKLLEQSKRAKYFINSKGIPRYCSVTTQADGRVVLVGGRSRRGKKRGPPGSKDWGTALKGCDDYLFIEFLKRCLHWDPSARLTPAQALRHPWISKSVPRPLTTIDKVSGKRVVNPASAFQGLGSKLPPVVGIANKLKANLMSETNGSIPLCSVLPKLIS
Chain of Dual specificity protein kinase CLK4 (Mus musculus) (O35493 whole entry, looked up): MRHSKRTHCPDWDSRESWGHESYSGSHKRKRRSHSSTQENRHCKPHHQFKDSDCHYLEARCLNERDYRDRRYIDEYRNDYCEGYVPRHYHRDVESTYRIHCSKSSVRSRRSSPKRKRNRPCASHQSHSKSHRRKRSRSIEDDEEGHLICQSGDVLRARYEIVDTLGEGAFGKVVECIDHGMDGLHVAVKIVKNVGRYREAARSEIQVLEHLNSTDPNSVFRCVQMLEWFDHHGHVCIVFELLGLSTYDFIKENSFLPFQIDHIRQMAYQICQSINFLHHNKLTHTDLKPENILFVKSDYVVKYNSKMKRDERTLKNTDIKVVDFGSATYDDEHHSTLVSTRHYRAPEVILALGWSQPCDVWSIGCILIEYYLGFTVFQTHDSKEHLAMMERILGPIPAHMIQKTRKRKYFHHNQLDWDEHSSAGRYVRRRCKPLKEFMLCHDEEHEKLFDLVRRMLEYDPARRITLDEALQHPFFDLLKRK
Chain of Dual specificity protein kinase CLK2 (O35491 whole entry): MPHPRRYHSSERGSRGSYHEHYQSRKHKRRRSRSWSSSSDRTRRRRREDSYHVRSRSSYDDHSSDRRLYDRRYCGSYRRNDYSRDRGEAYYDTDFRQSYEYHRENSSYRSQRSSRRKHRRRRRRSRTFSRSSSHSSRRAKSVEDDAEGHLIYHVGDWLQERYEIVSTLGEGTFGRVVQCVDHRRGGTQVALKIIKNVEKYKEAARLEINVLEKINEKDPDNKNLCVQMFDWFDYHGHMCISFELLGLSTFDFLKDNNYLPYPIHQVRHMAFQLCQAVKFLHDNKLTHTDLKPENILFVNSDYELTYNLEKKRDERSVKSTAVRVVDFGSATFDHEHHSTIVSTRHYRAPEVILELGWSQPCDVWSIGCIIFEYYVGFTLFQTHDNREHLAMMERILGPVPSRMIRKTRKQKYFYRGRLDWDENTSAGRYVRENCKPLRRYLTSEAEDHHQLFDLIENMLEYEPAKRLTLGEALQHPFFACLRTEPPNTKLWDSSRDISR
Chain of Dual specificity protein kinase CLK2 (Mus musculus) (O35491 whole entry, looked up): as the sequence (O35491 whole entry) above
Chain of Dual specificity protein kinase CLK3 (Mus musculus) (O35492 whole entry): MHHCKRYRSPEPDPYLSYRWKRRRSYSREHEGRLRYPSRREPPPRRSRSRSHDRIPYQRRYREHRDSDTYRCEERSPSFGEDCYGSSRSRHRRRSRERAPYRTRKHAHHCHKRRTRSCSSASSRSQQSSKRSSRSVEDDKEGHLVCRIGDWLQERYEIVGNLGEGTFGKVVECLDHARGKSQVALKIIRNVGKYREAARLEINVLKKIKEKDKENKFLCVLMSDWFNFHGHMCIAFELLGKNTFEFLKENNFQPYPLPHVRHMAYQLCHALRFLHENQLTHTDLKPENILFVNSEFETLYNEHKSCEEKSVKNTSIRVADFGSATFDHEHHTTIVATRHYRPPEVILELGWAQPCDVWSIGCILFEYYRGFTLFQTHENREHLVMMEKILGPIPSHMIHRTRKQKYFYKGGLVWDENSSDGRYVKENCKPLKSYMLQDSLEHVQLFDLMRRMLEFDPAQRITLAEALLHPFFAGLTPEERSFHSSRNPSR
Chain of SRSF protein kinase 2 (Homo sapiens) (P78362 whole entry, looked up): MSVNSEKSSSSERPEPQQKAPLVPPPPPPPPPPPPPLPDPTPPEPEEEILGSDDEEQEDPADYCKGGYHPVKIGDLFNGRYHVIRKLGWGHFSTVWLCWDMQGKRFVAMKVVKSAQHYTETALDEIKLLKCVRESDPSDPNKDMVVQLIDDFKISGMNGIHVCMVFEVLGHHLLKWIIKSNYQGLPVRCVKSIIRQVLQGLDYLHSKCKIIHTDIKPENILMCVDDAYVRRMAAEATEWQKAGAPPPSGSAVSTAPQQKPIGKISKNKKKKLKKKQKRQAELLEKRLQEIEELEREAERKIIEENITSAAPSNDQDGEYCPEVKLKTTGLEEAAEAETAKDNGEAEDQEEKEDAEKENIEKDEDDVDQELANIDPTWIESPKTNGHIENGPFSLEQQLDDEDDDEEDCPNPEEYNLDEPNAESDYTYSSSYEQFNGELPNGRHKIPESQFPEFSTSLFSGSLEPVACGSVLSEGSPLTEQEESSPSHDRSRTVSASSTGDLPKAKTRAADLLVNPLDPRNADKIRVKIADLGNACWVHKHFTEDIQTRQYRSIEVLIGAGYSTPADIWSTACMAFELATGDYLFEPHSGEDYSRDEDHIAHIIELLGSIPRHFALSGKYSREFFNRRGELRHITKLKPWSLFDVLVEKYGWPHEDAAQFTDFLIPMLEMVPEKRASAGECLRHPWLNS
Chain of Serine/threonine-protein kinase haspin (Homo sapiens) (Q8TF76 whole entry): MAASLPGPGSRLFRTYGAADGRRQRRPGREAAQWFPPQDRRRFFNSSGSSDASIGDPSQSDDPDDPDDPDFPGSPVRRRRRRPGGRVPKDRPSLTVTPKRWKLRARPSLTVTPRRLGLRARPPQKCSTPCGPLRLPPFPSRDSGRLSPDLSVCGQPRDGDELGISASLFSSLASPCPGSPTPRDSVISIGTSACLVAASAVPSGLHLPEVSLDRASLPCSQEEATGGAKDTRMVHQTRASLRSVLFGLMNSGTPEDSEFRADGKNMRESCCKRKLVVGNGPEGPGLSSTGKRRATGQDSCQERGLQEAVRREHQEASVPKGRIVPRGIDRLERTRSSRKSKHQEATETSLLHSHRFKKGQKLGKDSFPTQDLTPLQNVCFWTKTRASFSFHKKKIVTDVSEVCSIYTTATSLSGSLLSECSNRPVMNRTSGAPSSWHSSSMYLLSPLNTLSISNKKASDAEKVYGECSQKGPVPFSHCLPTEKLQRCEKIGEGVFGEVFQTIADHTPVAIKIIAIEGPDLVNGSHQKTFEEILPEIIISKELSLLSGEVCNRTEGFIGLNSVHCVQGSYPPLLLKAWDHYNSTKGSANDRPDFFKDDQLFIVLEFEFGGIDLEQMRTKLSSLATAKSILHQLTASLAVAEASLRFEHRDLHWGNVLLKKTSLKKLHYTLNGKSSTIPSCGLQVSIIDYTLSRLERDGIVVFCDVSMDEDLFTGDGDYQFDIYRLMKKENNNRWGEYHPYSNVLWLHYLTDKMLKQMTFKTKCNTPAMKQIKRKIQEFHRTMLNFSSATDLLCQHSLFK
Chain of Serine/threonine-protein kinase 17A (Homo sapiens) (Q9UEE5 whole entry): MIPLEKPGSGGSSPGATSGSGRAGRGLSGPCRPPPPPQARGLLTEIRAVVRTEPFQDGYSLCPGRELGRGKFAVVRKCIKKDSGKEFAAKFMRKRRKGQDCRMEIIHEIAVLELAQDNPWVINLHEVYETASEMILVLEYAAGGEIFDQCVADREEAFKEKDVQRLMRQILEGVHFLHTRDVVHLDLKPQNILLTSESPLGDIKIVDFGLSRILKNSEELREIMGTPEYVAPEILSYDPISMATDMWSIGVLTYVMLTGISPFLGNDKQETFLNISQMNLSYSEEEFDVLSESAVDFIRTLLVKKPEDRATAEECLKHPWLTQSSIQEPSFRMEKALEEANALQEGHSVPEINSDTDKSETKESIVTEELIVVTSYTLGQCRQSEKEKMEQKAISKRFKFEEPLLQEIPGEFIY

In general, GI50 refers to the concentration at which growth is held to half of that of the control. Broadly, the IC50 is the concentration that gives 50% inhibition. By inhibition is commonly meant the drop in the measured response relative to a control, in per cent. The pIC50 is the IC50 on a negative log10 scale, so that one unit is a factor of ten. The term LC50 denotes the concentration lethal to half of the exposed cells or organisms. Read a high LC50 as lower toxicity. Regarding `COc1ccc2sc(C(=O)N(C)Cc3cccc(F)c3)cc2c1`, the concentration for 50% growth inhibition (GI50) in series [1] is above 30 µM; in series [2], 27.2 µM. Moreover, the IC50 in series [3] worked out at 4.2 µM. For the same compound, the inhibition in series [4] worked out at 86%; in series [5], 12.1%; in [7], 101%; in [8], 12%; in [9], 13.6%; in series [11] it was 1.4%. Besides, the inhibition in series [12] was 52.6%; in [13], 92%; in series [14] it was 50.2%; in series [15], 58%; in series [16] it was 32%; in [18] it was 33.1%. For the same compound, the inhibition in series [20] stood at 7%; in series [22] it was 44%; in [23], 56.2%. In addition, the result in series [6] and in series [19] was inactive. For the same compound, the inhibition entry in series [10] was “inactive”. For the same compound, the negative logarithm of the IC50 (pIC50) in series [17] was 7.72. In addition, the 50% lethal concentration (LC50) in series [21] came out at 29.4 µM.

(Values after ChEMBL document CHEMBL4014345, “Development of Selective Clk1 and -4 Inhibitors for Cellular Depletion of Cancer-Relevant Proteins” (J Med Chem, 2017).)
